Test results as given in ChEMBL document CHEMBL3259517, “Synthesis and evaluation of phosphorus containing, specific CDK9/CycT1 inhibitors” (J Med Chem, 2014).
The source made the active and inactive calls. The calls are words filed in the database; no cut-off is given here.

Experiments:
CDK9/cyclin T1 [1] = biological target: T1, CDK9/cyclin T1 (Homo sapiens, UniProt P50750); assay: Inhibition of CDK9/CycT1 (unknown origin); type: protein-complex assay
[2] = tested on: Human immunodeficiency virus 1; assay: Antiviral activity against HIV1 HTLV-3B infected in human MT4 cells assessed as inhibition of virus proliferation by measuring host cell viability at 1250 nM relative to control; type: functional
How it was run: (§1)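 HIV-1 HTLV-IIIB (3400 TCID50/mL per well; titre set by virus yield assay) infected MT4 cells, 2−3 × 10⁴/well in RPMI1640 with 10% FCS, penicillin and streptomycin, cultured as for the 7-day viability assay (37 °C, 5% CO2). Test compounds were at 1250 nM and AZT control at 25 nM. Read-out was MTT (4 h, DMSO, A540), given relative to infected untreated cells (100%).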

[3] = biological target: Vascular endothelial growth factor receptor 2 (Homo sapiens) (UniProt P35968); assay: Inhibition of VEGFR2 (unknown origin) at 1 uM
[4] = biological target: Platelet-derived growth factor receptor beta (Homo sapiens) (UniProt P09619); assay: Inhibition of PDGFRb (unknown origin) at 1 uM
[5] = biological target: Proto-oncogene tyrosine-protein kinase Src (Homo sapiens) (UniProt P12931); assay: Inhibition of SRC (unknown origin) at 1 uM
[6] = biological target: Tyrosine-protein kinase receptor UFO (Homo sapiens) (UniProt P30530); assay: Inhibition of AXL (unknown origin) at 1 uM
[7] = biological target: Hepatocyte growth factor receptor (Homo sapiens) (UniProt P08581); assay: Inhibition of cMET (unknown origin) at 1 uM
[8] = biological target: High affinity nerve growth factor receptor (Homo sapiens) (UniProt P04629); assay: Inhibition of TrkA (unknown origin) at 1 uM
[9] = biological target: Serine/threonine-protein kinase PAK 1 (Homo sapiens) (UniProt Q13153); assay: Inhibition of PAK1 (unknown origin) at 1 uM
[10] = biological target: Tyrosine-protein kinase SYK (Homo sapiens) (UniProt P43405); assay: Inhibition of SYK (unknown origin) at 1 uM
[11] = biological target: T2, CDK9/cyclin T1 (Homo sapiens) (UniProt O60563+P50750); assay: Inhibition of CDK9/CycT1 (unknown origin) using TAMRA-Rbtide and ATP as substrate at 1 uM after 1 hr; type: protein-complex assay
[12] = biological target: Serine/threonine-protein kinase PAK 4 (Homo sapiens) (UniProt O96013); assay: Inhibition of PAK4 (unknown origin) at 1 uM
[13] = biological target: Tyrosine-protein kinase JAK3 (Homo sapiens) (UniProt P52333); assay: Inhibition of JAK3 (unknown origin) at 1 uM
[14] = Cytotoxicity against human MT4 cells assessed as cell viability at 2500 nM after 7 days by MTT assay relative to control; type: cell-based; conditions: read-out: Activity
How it was run: (§2)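 MT4 cells (2−3 × 10⁴/well) in RPMI1640 with 10% FCS, penicillin and streptomycin, exposed to compound at 2500 or 1250 nM for 7 days at 37 °C, 5% CO2. MTT added for 4 h, supernatant removed, formazan dissolved in DMSO, absorbance read at 540 nm. Viability expressed relative to untreated cells (100%).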

[15] = biological target: Receptor tyrosine-protein kinase erbB-2 (Homo sapiens) (UniProt P04626); assay: Inhibition of ERBB2 (unknown origin) at 1 uM
[16] = biological target: T3, Cyclin-dependent kinase 4/cyclin D1 (Homo sapiens) (UniProt P11802+P24385); assay: Inhibition of CDK4/CycD1 (unknown origin) using FAM labeled peptide as substrate at 1 uM by IMAP FAM FP assay; type: protein-complex assay
How it was run: (§3)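 Run by contract partners as an IMAP fluorescence polarization assay. […] Enzyme amount was set to give 50% substrate turnover. Compounds were added in DMSO, IMAP binding solution added after the kinase step, then FP read.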

[17] = biological target: Protein kinase C alpha type (Homo sapiens) (UniProt P17252); assay: Inhibition of PKCalpha (unknown origin) at 1 uM
[18] = biological target: Serine/threonine-protein kinase pim-1 (Homo sapiens) (UniProt P11309); assay: Inhibition of PIM1 (unknown origin) at 1 uM
[19] = biological target: Serine/threonine-protein kinase mTOR (Homo sapiens) (UniProt P42345); assay: Inhibition of mTOR (unknown origin) at 1 uM
[20] = Cytotoxicity against human MT4 cells assessed as cell viability at 1250 nM after 7 days by MTT assay relative to control; type: cell-based; conditions: read-out: Activity; how it was run: as §2
[21] = biological target: Serine/threonine-protein kinase B-raf (Homo sapiens) (UniProt P15056); assay: Inhibition of bRAF (unknown origin) at 1 uM
[22] = biological target: Angiopoietin-1 receptor (Homo sapiens) (UniProt Q02763); assay: Inhibition of TIE2 (unknown origin) at 1 uM
[23] = biological target: Inhibitor of nuclear factor kappa-B kinase subunit beta (Homo sapiens) (UniProt O14920); assay: Inhibition of IKKbeta (unknown origin) at 1 uM
[24] = biological target: Fibroblast growth factor receptor 3 (Homo sapiens) (UniProt P22607); assay: Inhibition of FGFR3 (unknown origin) at 1 uM
[25] = biological target: Epithelial discoidin domain-containing receptor 1 (Homo sapiens) (UniProt Q08345); assay: Inhibition of DDR1 (unknown origin) at 1 uM
[26] = biological target: Serine/threonine-protein kinase Chk1 (Homo sapiens) (UniProt O14757); assay: Inhibition of CHK1 (unknown origin) at 1 uM
[27] = biological target: T2, CDK9/cyclin T1 (Homo sapiens); assay: Competitive inhibition of CDK9/CycT1 (unknown origin) using ATP as substrate; type: protein-complex assay
How it was run: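 Kinase inhibition measured with inhibitor held constant at 260 nM across five ATP concentrations, printed as 1.33, 4, 12 (K_mATP), 36 and 108 […]. Ki taken from measured IC50 via the Cheng−Prusoff equation, with the IC50/Ki ratio compared across ATP levels.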

[28] = biological target: Proto-oncogene tyrosine-protein kinase receptor Ret (Homo sapiens) (UniProt P07949); assay: Inhibition of RET (unknown origin) at 1 uM
[29] = biological target: Tyrosine-protein kinase CSK (Homo sapiens) (UniProt P41240); assay: Inhibition of CSK (unknown origin) at 1 uM
[30] = biological target: Interleukin-1 receptor-associated kinase 4 (Homo sapiens) (UniProt Q9NWZ3); assay: Inhibition of IRAK4 (unknown origin) at 1 uM
[31] = biological target: Insulin receptor (Homo sapiens) (UniProt P06213); assay: Inhibition of INSR (unknown origin) at 1 uM
[32] = biological target: Rho-associated protein kinase 2 (Homo sapiens) (UniProt O75116); assay: Inhibition of ROCK2 (unknown origin) at 1 uM
CDK9/cyclin T1 [33] = biological target: T1, CDK9/cyclin T1; assay: Inhibition of CDK9/CycT1 (unknown origin) using TAMRA-Rbtide and ATP as substrate after 1 hr; type: protein-complex assay
[34] = biological target: Mast/stem cell growth factor receptor Kit (Homo sapiens) (UniProt P10721); assay: Inhibition of cKIT (unknown origin) at 1 uM
[35] = biological target: RAC-alpha serine/threonine-protein kinase (Homo sapiens) (UniProt P31749); assay: Inhibition of AKT1 (unknown origin) at 1 uM
[36] = biological target: T4, Cyclin-dependent kinase 2/cyclin E1 (Homo sapiens) (UniProt P24864+P24941); assay: Inhibition of CDK2/CycE (unknown origin) using FAM labeled peptide as substrate at 1 uM by IMAP FAM FP assay; type: protein-complex assay; how it was run: as §3
[37] = biological target: Receptor-type tyrosine-protein kinase FLT3 (Homo sapiens) (UniProt P36888); assay: Inhibition of FLT3 (unknown origin) at 1 uM
[38] = biological target: Tyrosine-protein kinase ABL1 (Homo sapiens) (UniProt P00519); assay: Inhibition of ABL (unknown origin) at 1 uM
CDK9/cyclin T1 [39] = biological target: T1, CDK9/cyclin T1; assay: Inhibition of CDK9/CycT1 (unknown origin) expressed in HEK293 cells using GST-CTDII as substrate
[40] = biological target: T4, Cyclin-dependent kinase 2/cyclin E1 (Homo sapiens); assay: Inhibition of CDK2/CycE (unknown origin) using FAM labeled peptide as substrate at 10 uM by IMAP FAM FP assay; type: protein-complex assay; how it was run: as §3
[41] = biological target: T3, Cyclin-dependent kinase 4/cyclin D1 (Homo sapiens); assay: Inhibition of CDK4/CycD1 (unknown origin) using FAM labeled peptide as substrate at 10 uM by IMAP FAM FP assay; type: protein-complex assay; how it was run: as §3
[42] = tested on: Human immunodeficiency virus 1; assay: Antiviral activity against HIV1 HTLV-3B infected in human MT4 cells assessed as inhibition of virus proliferation by measuring host cell viability at 25 nM relative to control; type: functional; how it was run: as §1
[43] = biological target: Interleukin-1 receptor-associated kinase 3 (Homo sapiens) (UniProt Q9Y616); assay: Binding to IRAK3 (unknown origin) at 1 uM

T1 sequence (O60563 whole entry): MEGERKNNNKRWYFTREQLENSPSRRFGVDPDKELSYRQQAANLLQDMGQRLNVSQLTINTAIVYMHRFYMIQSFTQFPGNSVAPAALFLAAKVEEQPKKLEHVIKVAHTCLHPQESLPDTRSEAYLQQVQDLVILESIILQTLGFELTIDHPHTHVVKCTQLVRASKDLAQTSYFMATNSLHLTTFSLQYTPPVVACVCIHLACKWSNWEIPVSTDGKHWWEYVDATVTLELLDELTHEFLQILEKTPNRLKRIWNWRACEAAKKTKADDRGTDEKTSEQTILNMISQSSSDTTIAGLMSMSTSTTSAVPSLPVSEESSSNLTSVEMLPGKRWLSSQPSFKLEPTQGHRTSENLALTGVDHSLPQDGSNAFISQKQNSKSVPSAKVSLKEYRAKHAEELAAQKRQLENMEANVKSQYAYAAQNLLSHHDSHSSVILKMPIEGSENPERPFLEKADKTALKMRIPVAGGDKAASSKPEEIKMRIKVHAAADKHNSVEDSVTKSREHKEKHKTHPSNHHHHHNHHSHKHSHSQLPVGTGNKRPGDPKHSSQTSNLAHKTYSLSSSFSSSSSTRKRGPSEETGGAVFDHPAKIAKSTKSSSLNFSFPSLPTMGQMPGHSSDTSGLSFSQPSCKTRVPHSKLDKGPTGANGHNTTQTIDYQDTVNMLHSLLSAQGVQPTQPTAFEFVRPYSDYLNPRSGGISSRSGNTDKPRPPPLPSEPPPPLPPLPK
T1 sequence (P50750 whole entry): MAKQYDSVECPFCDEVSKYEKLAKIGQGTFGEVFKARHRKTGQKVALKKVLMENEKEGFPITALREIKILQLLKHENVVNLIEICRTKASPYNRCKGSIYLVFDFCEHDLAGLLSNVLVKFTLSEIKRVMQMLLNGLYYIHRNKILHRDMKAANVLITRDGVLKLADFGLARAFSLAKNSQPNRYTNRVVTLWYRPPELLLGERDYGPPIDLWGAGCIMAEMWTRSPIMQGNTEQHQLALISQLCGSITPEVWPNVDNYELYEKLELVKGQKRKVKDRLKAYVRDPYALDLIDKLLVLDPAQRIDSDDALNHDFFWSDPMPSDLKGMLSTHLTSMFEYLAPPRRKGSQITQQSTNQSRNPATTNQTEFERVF
Sequence of Tyrosine-protein kinase ABL1 (Homo sapiens) (P00519 whole entry): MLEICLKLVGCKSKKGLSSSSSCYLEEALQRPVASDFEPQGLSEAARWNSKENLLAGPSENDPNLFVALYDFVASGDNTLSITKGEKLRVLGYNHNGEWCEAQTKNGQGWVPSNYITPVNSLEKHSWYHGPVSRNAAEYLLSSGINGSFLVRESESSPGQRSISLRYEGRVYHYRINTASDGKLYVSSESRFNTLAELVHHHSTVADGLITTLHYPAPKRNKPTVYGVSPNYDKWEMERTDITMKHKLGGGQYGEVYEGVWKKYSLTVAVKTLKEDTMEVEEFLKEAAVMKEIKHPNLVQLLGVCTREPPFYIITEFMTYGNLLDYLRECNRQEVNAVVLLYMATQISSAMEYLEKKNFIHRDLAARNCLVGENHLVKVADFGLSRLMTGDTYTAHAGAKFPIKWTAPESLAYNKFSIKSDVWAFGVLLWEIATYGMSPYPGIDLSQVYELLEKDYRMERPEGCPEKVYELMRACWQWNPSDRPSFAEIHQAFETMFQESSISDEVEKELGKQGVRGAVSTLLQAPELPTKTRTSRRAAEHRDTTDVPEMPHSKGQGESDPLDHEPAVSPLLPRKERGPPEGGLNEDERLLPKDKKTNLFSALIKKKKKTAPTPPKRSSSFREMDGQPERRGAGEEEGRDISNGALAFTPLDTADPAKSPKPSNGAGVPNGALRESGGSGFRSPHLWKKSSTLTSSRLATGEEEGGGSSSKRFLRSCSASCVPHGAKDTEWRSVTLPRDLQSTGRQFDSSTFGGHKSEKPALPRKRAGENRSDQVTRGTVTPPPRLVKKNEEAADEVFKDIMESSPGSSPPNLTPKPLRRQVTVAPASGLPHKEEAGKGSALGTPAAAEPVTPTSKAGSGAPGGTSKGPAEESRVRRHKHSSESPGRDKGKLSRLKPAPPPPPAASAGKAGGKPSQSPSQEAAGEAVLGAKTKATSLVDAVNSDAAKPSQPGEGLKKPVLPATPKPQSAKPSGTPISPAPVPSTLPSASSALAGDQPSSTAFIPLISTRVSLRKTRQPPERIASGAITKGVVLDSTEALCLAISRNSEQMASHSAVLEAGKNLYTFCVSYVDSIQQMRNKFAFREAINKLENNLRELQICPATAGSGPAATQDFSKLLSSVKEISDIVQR
Sequence of Tyrosine-protein kinase CSK (Homo sapiens) (P41240 2-450 limits assumed): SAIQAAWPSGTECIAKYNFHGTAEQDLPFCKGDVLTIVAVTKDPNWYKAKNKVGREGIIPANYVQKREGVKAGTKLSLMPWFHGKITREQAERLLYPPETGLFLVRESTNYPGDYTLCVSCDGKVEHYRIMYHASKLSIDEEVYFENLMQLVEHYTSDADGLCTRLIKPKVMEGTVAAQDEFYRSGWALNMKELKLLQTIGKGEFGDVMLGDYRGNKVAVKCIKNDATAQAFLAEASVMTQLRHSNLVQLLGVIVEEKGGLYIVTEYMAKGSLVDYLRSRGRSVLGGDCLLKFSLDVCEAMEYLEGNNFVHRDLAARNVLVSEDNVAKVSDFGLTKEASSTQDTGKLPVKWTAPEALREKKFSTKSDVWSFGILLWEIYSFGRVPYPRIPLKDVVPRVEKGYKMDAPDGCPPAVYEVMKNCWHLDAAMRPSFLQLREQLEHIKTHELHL
Sequence of Proto-oncogene tyrosine-protein kinase receptor Ret (Homo sapiens) (P07949 whole entry): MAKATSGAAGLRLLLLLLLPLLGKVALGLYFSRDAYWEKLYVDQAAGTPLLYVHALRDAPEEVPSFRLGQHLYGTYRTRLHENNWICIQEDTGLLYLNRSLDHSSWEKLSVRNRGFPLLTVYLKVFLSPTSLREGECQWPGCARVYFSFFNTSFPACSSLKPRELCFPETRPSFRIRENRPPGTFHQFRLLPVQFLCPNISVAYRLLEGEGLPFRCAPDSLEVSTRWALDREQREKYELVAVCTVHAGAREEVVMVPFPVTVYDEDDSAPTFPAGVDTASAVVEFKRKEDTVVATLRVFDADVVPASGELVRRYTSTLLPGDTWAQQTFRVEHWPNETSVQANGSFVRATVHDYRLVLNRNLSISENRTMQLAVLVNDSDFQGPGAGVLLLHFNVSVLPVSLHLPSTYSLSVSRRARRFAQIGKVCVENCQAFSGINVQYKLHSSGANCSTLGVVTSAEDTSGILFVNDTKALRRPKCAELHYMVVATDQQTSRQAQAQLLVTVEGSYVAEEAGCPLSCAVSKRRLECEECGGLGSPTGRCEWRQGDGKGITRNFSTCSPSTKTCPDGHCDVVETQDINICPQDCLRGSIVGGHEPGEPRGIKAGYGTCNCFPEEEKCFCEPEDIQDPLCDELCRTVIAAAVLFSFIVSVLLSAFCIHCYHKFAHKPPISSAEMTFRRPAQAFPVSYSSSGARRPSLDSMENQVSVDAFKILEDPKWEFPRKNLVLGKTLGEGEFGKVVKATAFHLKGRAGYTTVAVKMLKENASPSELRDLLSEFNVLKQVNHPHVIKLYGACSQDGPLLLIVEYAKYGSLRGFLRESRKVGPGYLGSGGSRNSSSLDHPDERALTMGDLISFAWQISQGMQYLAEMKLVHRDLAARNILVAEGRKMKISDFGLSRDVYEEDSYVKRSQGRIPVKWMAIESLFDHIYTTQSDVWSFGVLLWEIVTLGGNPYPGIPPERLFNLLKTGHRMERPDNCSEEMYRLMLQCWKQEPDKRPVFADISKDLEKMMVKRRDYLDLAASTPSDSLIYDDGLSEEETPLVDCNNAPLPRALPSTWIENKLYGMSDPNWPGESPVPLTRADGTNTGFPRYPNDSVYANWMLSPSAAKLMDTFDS
Sequence of Receptor-type tyrosine-protein kinase FLT3 (Homo sapiens) (P36888 whole entry): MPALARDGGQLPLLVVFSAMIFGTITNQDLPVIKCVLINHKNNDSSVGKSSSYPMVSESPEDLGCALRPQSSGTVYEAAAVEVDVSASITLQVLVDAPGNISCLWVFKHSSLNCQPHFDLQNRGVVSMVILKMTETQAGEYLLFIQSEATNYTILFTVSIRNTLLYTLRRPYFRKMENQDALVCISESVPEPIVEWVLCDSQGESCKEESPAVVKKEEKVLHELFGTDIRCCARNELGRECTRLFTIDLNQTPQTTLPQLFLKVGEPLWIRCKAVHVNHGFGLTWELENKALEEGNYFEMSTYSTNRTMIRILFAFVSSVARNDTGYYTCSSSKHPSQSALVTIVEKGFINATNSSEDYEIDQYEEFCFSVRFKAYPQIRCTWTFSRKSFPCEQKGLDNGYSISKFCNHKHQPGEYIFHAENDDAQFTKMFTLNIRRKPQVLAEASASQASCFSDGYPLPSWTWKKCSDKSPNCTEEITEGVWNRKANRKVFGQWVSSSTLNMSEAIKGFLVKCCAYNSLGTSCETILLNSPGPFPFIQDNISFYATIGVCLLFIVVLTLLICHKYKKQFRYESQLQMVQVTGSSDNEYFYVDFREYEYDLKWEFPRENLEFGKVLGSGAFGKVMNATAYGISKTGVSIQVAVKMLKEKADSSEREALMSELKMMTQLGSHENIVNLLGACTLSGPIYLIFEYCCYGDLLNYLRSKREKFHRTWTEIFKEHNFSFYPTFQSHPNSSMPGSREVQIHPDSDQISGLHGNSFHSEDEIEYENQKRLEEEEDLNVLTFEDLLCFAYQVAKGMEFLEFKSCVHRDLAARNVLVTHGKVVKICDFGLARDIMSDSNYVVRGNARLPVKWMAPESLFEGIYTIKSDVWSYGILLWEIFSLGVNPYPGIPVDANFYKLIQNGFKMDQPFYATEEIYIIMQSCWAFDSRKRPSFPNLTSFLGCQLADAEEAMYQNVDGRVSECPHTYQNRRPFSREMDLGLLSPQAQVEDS

SMILES: Cc1ccc(Nc2cc(-c3cccc(N)c3)ncn2)cc1NS(C)(=O)=O
- IC50 (CDK9/cyclin T1 [1]): 129 nM

SMILES: CCCP(=O)(Cc1cccc(Nc2cc(-c3ccccc3OC)ncn2)c1)OCC (stereo unspecified)
- Host cell viability relative to infected untreated cells [2]: 131%
- inhibition [3]: 6%
- inhibition [4]: 2%
- inhibition [5]: 4%
- inhibition [6]: 7%
- inhibition [7]: 6%
- inhibition [8]: -1%
- inhibition [9]: 10%
- inhibition [10]: -1%
- inhibition [11]: 95%
- inhibition [12]: 19%
- inhibition [13]: 0%
- viability at 168 h, 2.5 µM [14]: 81%
- inhibition [15]: 5%
- inhibition [16]: 14%
- inhibition [17]: 9%
- inhibition [18]: -2%
- inhibition [19]: 9%
- viability at 168 h, 1.25 µM [20]: 66%
- inhibition [21]: 5%
- inhibition [22]: 5%
- inhibition [23]: 7%
- inhibition [24]: 1%
- inhibition [25]: 7%
- inhibition [26]: 14%
- competitive inhibition (qualitative) [27]: Active
- inhibition [28]: 16%
- inhibition [29]: 14%
- inhibition [30]: 9%
- inhibition [31]: 2%
- inhibition [32]: 7%
- IC50 (CDK9/cyclin T1 [33]): 296 nM
- inhibition [34]: 16%
- inhibition [35]: -1%
- inhibition [36]: 23%
- inhibition [37]: 6%
- inhibition [38]: 9%

SMILES: CCOP(=O)(CC)Cc1cccc(Nc2cc(-c3cccc(N)c3)ncn2)c1 (stereo unspecified)
- inhibition [11]: 96%
- inhibition [16]: 22%
- IC50 (CDK9/cyclin T1 [33]): 327 nM
- inhibition [36]: 18%

SMILES: COc1ccccc1-c1cc(Nc2ccc(C)c(NS(C)(=O)=O)c2)ncn1
- IC50 (CDK9/cyclin T1 [39]): 30 nM

SMILES: COc1ccccc1-c1cc(Nc2cccc(NS(N)(=O)=O)c2)ncn1
- IC50 (CDK9/cyclin T1 [1]): 170 nM

SMILES: COc1ccccc1-c1cc(Nc2cccc(P(=O)(O)O)c2)ncn1
- Host cell viability relative to infected untreated cells [2]: 130%
- inhibition [40]: 56%
- inhibition [41]: 40%
- viability at 168 h, 2.5 µM [14]: 90%
- viability at 168 h, 1.25 µM [20]: 90%
- competitive inhibition (qualitative) [27]: Active
- IC50 (CDK9/cyclin T1 [33]): 429 nM

SMILES: Cc1cn([C@H]2C[C@H](N=[N+]=[N-])[C@@H](CO)O2)c(=O)[nH]c1=O [ZIDOVUDINE]
- Activity [42]: 132%

SMILES: CCOP(=O)(CC)Cc1cccc(Nc2cc(-c3ccccc3OC)ncn2)c1 (stereo unspecified)
- Host cell viability relative to infected untreated cells [2]: 105%
- inhibition [3]: 11%
- inhibition [4]: 18%
- inhibition [5]: 18%
- inhibition [6]: 21%
- inhibition [7]: 22%
- inhibition [8]: 8%
- inhibition [9]: 20%
- inhibition [10]: 8%
- inhibition [11]: 98%
- inhibition [12]: 25%
- inhibition [13]: 9%
- viability at 168 h, 2.5 µM [14]: 94%
- inhibition [15]: 11%
- inhibition [16]: 24%
- inhibition [17]: 8%
- inhibition [18]: 8%
- inhibition [19]: 3%
- viability at 168 h, 1.25 µM [20]: 94%
- inhibition [21]: 0%
- inhibition [22]: 10%
- inhibition [23]: 15%
- inhibition [24]: 8%
- inhibition [25]: 13%
- inhibition [26]: 12%
- competitive inhibition (qualitative) [27]: Active
- inhibition [28]: 34%
- inhibition [29]: 24%
- inhibition [30]: 16%
- inhibition [31]: 12%
- inhibition [32]: 14%
- IC50 (CDK9/cyclin T1 [33]): 197 nM
- inhibition [34]: 28%
- inhibition [35]: 11%
- inhibition [36]: 36%
- inhibition [37]: 12%
- inhibition [38]: 20%

SMILES: CCCOc1ccccc1-c1cc(Nc2cccc(CP(=O)(CCC)OCC)c2)ncn1 (stereo unspecified)
- competitive inhibition (qualitative) [27]: Active
- IC50 (CDK9/cyclin T1 [33]): 248 nM

SMILES: CCCP(=O)(O)Cc1cccc(Nc2cc(-c3ccccc3OC)ncn2)c1
- competitive inhibition (qualitative) [27]: Active
- IC50 (CDK9/cyclin T1 [33]): 261 nM

SMILES: CCCP(=O)(O)Cc1cccc(Nc2cc(-c3ccccc3OCc3ccccc3)ncn2)c1
- Host cell viability relative to infected untreated cells [2]: 141%
- viability at 168 h, 2.5 µM [14]: 141%
- residual activity [43]: 18%
- viability at 168 h, 1.25 µM [20]: 158%
- IC50 (CDK9/cyclin T1 [33]): 142 nM

SMILES: COc1ccccc1-c1cc(Nc2cccc(S(N)(=O)=O)c2)ncn1
- IC50 (CDK9/cyclin T1 [39]): 52 nM

SMILES: CCCP(=O)(Cc1cccc(Nc2cc(-c3ccccc3OCC)ncn2)c1)OCC (stereo unspecified)
- competitive inhibition (qualitative) [27]: Active
- IC50 (CDK9/cyclin T1 [33]): 254 nM
